From ChEMBL document CHEMBL3085713, “Facile preparation of tetrahydro-5H-pyrido[1,2,3-de]-1,4-benzoxazines via reductive cyclization of 2-(8-quinolinyloxy)ethanones and their antioxidant activity” (Bioorg Med Chem Lett, 2013)

Key:
[1] = Antioxidant activity assessed as ABTS free radical scavenging activity after 3 mins by spectrophotometry; format: functional
Summary of the method: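 ABTS (2 mM stock in PBS, pH 7.4) reacted with 70 mM K2S2O8, left in dark at room temperature 15-16 h, then diluted with PBS to absorbance 0.70 ± 0.03 at 734 nm. Sample in DMSO (0.1 mL, range of concentrations) mixed with 1.9 mL radical solution; absorbance read at ambient temperature after 3 min, PBS blank. Scavenging % vs sample-free control; triplicate means; IC50 = concentration scavenging 50%.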

[2] = test system: Radical scavenging activity; experiment: Antioxidant activity assessed as DPPH free radical scavenging activity after 30 mins by spectrophotometry; format: functional
Summary of the method: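 Sample in DMSO (0.1 mL, range of concentrations) added to 1.9 mL of 0.004% (w/v) DPPH radical in ethanol; incubated at 37 °C, absorbance read at 517 nm after 30 min. Scavenging % = (A control − A test)/A control × 100, control lacking sample. Triplicate, means used; IC50 taken as concentration scavenging 50% of radicals.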

Compound | IC50 [1] [µM] | IC50 [2] [µM]
c1cc2c3c(c1)OCC(c1cccc4ccccc14)N3CCC2 (stereo not given) | 52.4 | 75.2
CC1Oc2cccc3c2N(CCC3)C1c1ccccc1 (stereo not given) | 62.4 | 95.4
c1cc2c3c(c1)OCC(c1ccc4c(c1)OCO4)N3CCC2 (stereo not given) | 42.5 | 78.3
c1csc(C2COc3cccc4c3N2CCC4)c1 (stereo not given) | 20.2 | 56.3
O=C1O[C@H]([C@@H](O)CO)C(O)=C1O [ASCORBIC ACID] | 18.3 | 49.7
Cc1cc(C(C)(C)C)c(O)c(C(C)(C)C)c1 [BUTYLATED HYDROXYTOLUENE] | 32.1 | 63.1

More lines, now with the values ahead:

IC50 [1] [µM] | IC50 [2] [µM] | Compound
38.3 | 78.8 | c1ccc(C2COc3cccc4c3N2CCC4)cc1 (stereo not given)
48.4 | 98.4 | Cc1ccc(C2COc3cccc4c3N2CCC4)cc1 (stereo not given)
62.2 | 98.3 | c1cc2c3c(c1)OCC(c1ccc4ccccc4c1)N3CCC2 (stereo not given)
15.3 | 45.4 | COc1ccccc1C1COc2cccc3c2N1CCC3 (stereo not given)
9.3 | 44.6 | COc1cccc(C2COc3cccc4c3N2CCC4)c1 (stereo not given)
28.4 | 75.5 | COc1ccc(C2COc3cccc4c3N2CCC4)cc1OC (stereo not given)
26.7 | 64.5 | COc1ccc(C2COc3cccc4c3N2CCC4)cc1 (stereo not given)
17.8 | 52.3 | Nc1cccc(C2COc3cccc4c3N2CCC4)c1 (stereo not given)
10 | 45 | Nc1ccc(C2COc3cccc4c3N2CCC4)cc1 (stereo not given)
